Measured values: ChEMBL document CHEMBL1250485, “Synthesis and activity of endomorphin-2 and morphiceptin analogues with proline surrogates in position 2” (Eur J Med Chem, 2010)
Where a SMILES comes first, the peptide text is derived from it. [ ]: non-standard residue; d: D form. d(β3hP) = O=C(O)C[C@H]1CCCN1; β3hP = O=C(O)C[C@@H]1CCCN1

Legend:
Assay type in all cases: functional, tissue-based
[1] = biological target: Delta-type opioid receptor (Mus musculus, UniProt P32300); test: Agonist activity at delta opioid receptor in mouse vas deferens assessed as inhibition of electrically-stimulated muscle contraction
Outline: (§1)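 Isolated tissue bioassays used MVD for line 1 and GPI/LMMP for […]. IC50 is the mean of at least four experiments, obtained by nonlinear least-squares fitting to the Hill equation.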

[2] = biological target: Mu-type opioid receptor (Cavia porcellus, UniProt P97266); test: Agonist activity at mu opioid receptor in guinea pig ileum assessed as inhibition of electrically-stimulated muscle contraction; outline: as §1
[3] = biological target: Delta-type opioid receptor (Mus musculus) (UniProt P32300); test: Agonist activity at delta opioid receptor in mouse vas deferens assessed as inhibition of electrically-stimulated muscle contraction at 1 uM
Sequence of Delta-type opioid receptor (Mus musculus) (P32300 whole entry): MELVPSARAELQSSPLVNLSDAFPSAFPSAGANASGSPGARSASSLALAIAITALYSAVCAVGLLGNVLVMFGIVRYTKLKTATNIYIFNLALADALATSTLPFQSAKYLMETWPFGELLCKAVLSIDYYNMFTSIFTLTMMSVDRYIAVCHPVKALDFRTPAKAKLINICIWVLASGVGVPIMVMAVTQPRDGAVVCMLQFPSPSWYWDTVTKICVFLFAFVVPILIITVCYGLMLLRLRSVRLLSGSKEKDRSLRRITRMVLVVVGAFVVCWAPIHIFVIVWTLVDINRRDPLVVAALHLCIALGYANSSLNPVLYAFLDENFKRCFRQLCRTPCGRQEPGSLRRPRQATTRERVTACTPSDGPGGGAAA

Sequence of Delta-type opioid receptor (P32300 whole entry): as above
Sequence of Mu-type opioid receptor (P97266 whole entry): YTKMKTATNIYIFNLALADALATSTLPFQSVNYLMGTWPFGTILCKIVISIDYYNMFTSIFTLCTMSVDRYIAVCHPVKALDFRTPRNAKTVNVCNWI

SMILES	IC50 [1]	IC50 [2]	inhibition [3]
NC(=O)[C@H]1CCCN1C(=O)[C@H](Cc1ccccc1)NC(=O)C[C@H]1CCCN1C(=O)[C@@H](N)Cc1ccc(O)cc1 (H-Y[d(β3hP)]F[dP]-NH2)	96 nM	17 nM	–
NC(=O)[C@H](Cc1ccccc1)NC(=O)[C@H](Cc1ccccc1)NC(=O)C[C@@H]1CCCN1C(=O)[C@@H](N)Cc1ccc(O)cc1	1300 nM	260 nM	–
NC(=O)[C@H](Cc1ccccc1)NC(=O)[C@H](Cc1ccccc1)NS(=O)(=O)C[C@@H]1CCCN1C(=O)[C@@H](N)Cc1ccc(O)cc1	1100 nM	730 nM	–
NC(=O)[C@H](Cc1ccccc1)NC(=O)[C@H](Cc1ccccc1)NS(=O)(=O)[C@H]1CCN(C(=O)[C@@H](N)Cc2ccc(O)cc2)C1	530 nM	260 nM	–
NC(=O)[C@H](Cc1ccccc1)NC(=O)[C@H](Cc1ccccc1)NS(=O)(=O)[C@@H]1CCN(C(=O)[C@@H](N)Cc2ccc(O)cc2)C1	390 nM	220 nM	–
NC(=O)[C@H](Cc1ccccc1)NC(=O)[C@H](Cc1ccccc1)NC(=O)C[C@H]1CCCN1C(=O)[C@@H](N)Cc1ccc(O)cc1	1900 nM	420 nM	–
NC(=O)[C@H](Cc1ccccc1)NC(=O)[C@H](Cc1ccccc1)NS(=O)(=O)C[C@H]1CCCN1C(=O)[C@@H](N)Cc1ccc(O)cc1	–	2700 nM	36%
NC(=O)[C@H]1CCCN1C(=O)[C@H](Cc1ccccc1)NC(=O)C[C@@H]1CCCN1C(=O)[C@@H](N)Cc1ccc(O)cc1 (H-Y[β3hP]F[dP]-NH2)	–	1100 nM	33.7%
